Measurements: ChEMBL document CHEMBL3098013, “Novel pyrazole integrated 1,3,4-oxadiazoles: synthesis, characterization and antimicrobial evaluation” (2014)
Converted amounts (≈) assume the structure as drawn.

Key:
Format in all cases: functional
Fusarium verticillioides [1] = test: Antimicrobial activity against Fusarium moniliforme MTCC 156 after 48 hrs by microdilution method; conditions: MTCC 156, 48 h
How it was run: (§1)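 The minimal inhibitory concentration was determined by dilution, alongside minimal bactericidal concentration for bacterial strains and minimal fungicidal concentration for fungal strains. Tests were run in six replicates, and the value is the mean of at least three determinations.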

Klebsiella pneumoniae [2] = test: Antimicrobial activity against Klebsiella pneumoniae MTCC 3384 after 24 hrs by microdilution method; conditions: MTCC 3384, 24 h; how it was run: as §1
Aspergillus niger [3] = test: Antimicrobial activity against Aspergillus niger MTCC 281 at 50 ug/ml after 48 hrs by disc diffusion method; conditions: MTCC 281, 48 h, read-out: DIZ
How it was run: (§2)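 Agar diffusion read-out is the diameter of the inhibition zone in mm. Each test was run in six replicates and reported as mean ± standard deviation, taken from at least three determinations.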

Klebsiella pneumoniae [4] = test: Antimicrobial activity against Klebsiella pneumoniae MTCC 3384 at 100 ug/ml after 24 hrs by disc diffusion method; conditions: MTCC 3384, 24 h, read-out: DIZ; how it was run: as §2
Aspergillus flavus [5] = test: Antimicrobial activity against Aspergillus flavus MTCC 873 after 48 hrs by microdilution method; conditions: MTCC 873, 48 h; how it was run: as §1
Staphylococcus aureus [6] = test: Antimicrobial activity against Staphylococcus aureus MTCC 96 after 24 hrs by microdilution method; conditions: MTCC 96, 24 h; how it was run: as §1
Aspergillus flavus [7] = test: Antimicrobial activity against Aspergillus flavus MTCC 873 at 100 ug/ml after 48 hrs by disc diffusion method; conditions: MTCC 873, 48 h, read-out: DIZ; how it was run: as §2
Escherichia coli [8] = test: Antimicrobial activity against Escherichia coli MTCC 724 at 100 ug/ml after 24 hrs by disc diffusion method; conditions: MTCC 724, 24 h, read-out: DIZ; how it was run: as §2
Aspergillus flavus [9] = test: Antimicrobial activity against Aspergillus flavus MTCC 873 at 50 ug/ml after 48 hrs by disc diffusion method; conditions: MTCC 873, 48 h, read-out: DIZ; how it was run: as §2
Bacillus cereus [10] = test: Antimicrobial activity against Bacillus cereus MTCC 8372 at 100 ug/ml after 24 hrs by disc diffusion method; conditions: MTCC 8372, 24 h, read-out: DIZ; how it was run: as §2
Fusarium verticillioides [11] = test: Antimicrobial activity against Fusarium moniliforme MTCC 156 at 50 ug/ml after 48 hrs by disc diffusion method; conditions: MTCC 156, 48 h, read-out: DIZ; how it was run: as §2
Fusarium oxysporum [12] = test: Antimicrobial activity against Fusarium oxysporum MTCC 284 at 50 ug/ml after 48 hrs by disc diffusion method; conditions: MTCC 284, 48 h, read-out: DIZ; how it was run: as §2
Aspergillus niger [13] = test: Antimicrobial activity against Aspergillus niger MTCC 281 after 48 hrs by microdilution method; conditions: MTCC 281, 48 h; how it was run: as §1
Bacillus cereus [14] = test: Antimicrobial activity against Bacillus cereus MTCC 8372 after 24 hrs by microdilution method; conditions: MTCC 8372, 24 h; how it was run: as §1
Escherichia coli [15] = test: Antimicrobial activity against Escherichia coli MTCC 724 at 50 ug/ml after 24 hrs by disc diffusion method; conditions: MTCC 724, 24 h, read-out: DIZ; how it was run: as §2
Aspergillus niger [16] = test: Antimicrobial activity against Aspergillus niger MTCC 281 at 100 ug/ml after 48 hrs by disc diffusion method; conditions: MTCC 281, 48 h, read-out: DIZ; how it was run: as §2
Staphylococcus aureus [17] = test: Antimicrobial activity against Staphylococcus aureus MTCC 96 at 100 ug/ml after 24 hrs by disc diffusion method; conditions: MTCC 96, 24 h, read-out: DIZ; how it was run: as §2
Fusarium oxysporum [18] = test: Antimicrobial activity against Fusarium oxysporum MTCC 284 at 100 ug/ml after 48 hrs by disc diffusion method; conditions: MTCC 284, 48 h, read-out: DIZ; how it was run: as §2
Staphylococcus aureus [19] = test: Antimicrobial activity against Staphylococcus aureus MTCC 96 at 50 ug/ml after 24 hrs by disc diffusion method; conditions: MTCC 96, 24 h, read-out: DIZ; how it was run: as §2
Klebsiella pneumoniae [20] = test: Antimicrobial activity against Klebsiella pneumoniae MTCC 3384 at 50 ug/ml after 24 hrs by disc diffusion method; conditions: MTCC 3384, 24 h, read-out: DIZ; how it was run: as §2
Fusarium oxysporum [21] = test: Antimicrobial activity against Fusarium oxysporum MTCC 284 after 48 hrs by microdilution method; conditions: MTCC 284, 48 h; how it was run: as §1
Escherichia coli [22] = test: Antimicrobial activity against Escherichia coli MTCC 724 after 24 hrs by microdilution method; conditions: MTCC 724, 24 h; how it was run: as §1
Bacillus cereus [23] = test: Antimicrobial activity against Bacillus cereus MTCC 8372 at 50 ug/ml after 24 hrs by disc diffusion method; conditions: MTCC 8372, 24 h, read-out: DIZ; how it was run: as §2
Fusarium verticillioides [24] = test: Antimicrobial activity against Fusarium moniliforme MTCC 156 at 100 ug/ml after 48 hrs by disc diffusion method; conditions: MTCC 156, 48 h, read-out: DIZ; how it was run: as §2

MIC (Fusarium verticillioides [1]) [µg/mL] | MIC (Klebsiella pneumoniae [2]) [µg/mL] | MIC (Aspergillus flavus [5]) [µg/mL] | MIC (Staphylococcus aureus [6]) [µg/mL] | MIC (Aspergillus niger [13]) [µg/mL] | MIC (Bacillus cereus [14]) [µg/mL] | SMILES | MFC (Fusarium verticillioides [1]) [µg/mL] | MBC (Klebsiella pneumoniae [2]) [µg/mL] | zone of inhibition at 50 µg/mL (Aspergillus niger [3]) [mm] | zone of inhibition at 100 µg/mL (Klebsiella pneumoniae [4]) [mm] | MFC (Aspergillus flavus [5]) [µg/mL] | MBC (Staphylococcus aureus [6]) [µg/mL] | zone of inhibition at 100 µg/mL (Aspergillus flavus [7]) [mm] | zone of inhibition at 100 µg/mL (Escherichia coli [8]) [mm] | zone of inhibition at 50 µg/mL (Aspergillus flavus [9]) [mm] | zone of inhibition at 100 µg/mL (Bacillus cereus [10]) [mm] | zone of inhibition at 50 µg/mL (Fusarium verticillioides [11]) [mm] | zone of inhibition at 50 µg/mL (Fusarium oxysporum [12]) [mm] | MFC (Aspergillus niger [13]) [µg/mL] | MBC (Bacillus cereus [14]) [µg/mL] | further results
55 (≈ 117 µM) | 25 (≈ 53.4 µM) | 40 (≈ 85.4 µM) | 20 (≈ 42.7 µM) | 45 (≈ 96.1 µM) | 20 (≈ 42.7 µM) | Cc1c(-c2nnc(-c3ccc([N+](=O)[O-])cc3)o2)c(-c2ccc([N+](=O)[O-])cc2)nn1-c1ccccc1 | 290 (≈ 619 µM) | 170 (≈ 363 µM) | 6 | 16 | 275 (≈ 587 µM) | 155 (≈ 331 µM) | 11 | 22 | 8 | 22 | 8 | 8 | 275 (≈ 587 µM) | 160 (≈ 342 µM) | zone of inhibition at 50 µg/mL (Escherichia coli [15]): 12 mm; zone of inhibition at 100 µg/mL (Aspergillus niger [16]): 14 mm; zone of inhibition at 100 µg/mL (Staphylococcus aureus [17]): 20 mm; zone of inhibition at 100 µg/mL (Fusarium oxysporum [18]): 16 mm; zone of inhibition at 50 µg/mL (Staphylococcus aureus [19]): 12 mm; zone of inhibition at 50 µg/mL (Klebsiella pneumoniae [20]): 8 mm; MFC (Fusarium oxysporum [21]): 280 µg/mL (≈ 598 µM); MIC (Fusarium oxysporum [21]): 50 µg/mL (≈ 107 µM); MBC (Escherichia coli [22]): 175 µg/mL (≈ 374 µM); MIC (Escherichia coli [22]): 25 µg/mL (≈ 53.4 µM); zone of inhibition at 50 µg/mL (Bacillus cereus [23]): 14 mm; zone of inhibition at 100 µg/mL (Fusarium verticillioides [24]): 18 mm
55 (≈ 117 µM) | 25 (≈ 53.4 µM) | 45 (≈ 96 µM) | 20 (≈ 42.7 µM) | 30 (≈ 64 µM) | 20 (≈ 42.7 µM) | COc1cc(-c2nn(-c3ccccc3)c(C)c2-c2nnc(-c3ccccc3)o2)cc(OC)c1OC | 300 (≈ 640 µM) | 175 (≈ 374 µM) | 10 | 10 | 275 (≈ 587 µM) | 155 (≈ 331 µM) | 12 | 17 | 6 | 22 | 5 | 8 | 220 (≈ 470 µM) | 160 (≈ 342 µM) | zone of inhibition at 50 µg/mL (Escherichia coli [15]): 12 mm; zone of inhibition at 100 µg/mL (Aspergillus niger [16]): 20 mm; zone of inhibition at 100 µg/mL (Staphylococcus aureus [17]): 26 mm; zone of inhibition at 100 µg/mL (Fusarium oxysporum [18]): 10 mm; zone of inhibition at 50 µg/mL (Staphylococcus aureus [19]): 10 mm; zone of inhibition at 50 µg/mL (Klebsiella pneumoniae [20]): 6 mm; MFC (Fusarium oxysporum [21]): 290 µg/mL (≈ 619 µM); MIC (Fusarium oxysporum [21]): 40 µg/mL (≈ 85.4 µM); MBC (Escherichia coli [22]): 170 µg/mL (≈ 363 µM); MIC (Escherichia coli [22]): 25 µg/mL (≈ 53.4 µM); zone of inhibition at 50 µg/mL (Bacillus cereus [23]): 11 mm; zone of inhibition at 100 µg/mL (Fusarium verticillioides [24]): 10 mm
50 (≈ 126 µM) | 25 (≈ 63.1 µM) | 50 (≈ 126 µM) | 25 (≈ 63.1 µM) | 30 (≈ 75.7 µM) | 25 (≈ 63.1 µM) | Cc1c(C(=O)NNC(=O)c2ccccc2)c(-c2ccccc2)nn1-c1ccccc1 | 260 (≈ 656 µM) | 200 (≈ 504 µM) | 8 | 14 | 275 (≈ 694 µM) | 200 (≈ 504 µM) | 12 | 18 | 10 | 16 | 6 | 8 | 215 (≈ 542 µM) | 180 (≈ 454 µM) | zone of inhibition at 50 µg/mL (Escherichia coli [15]): 13 mm; zone of inhibition at 100 µg/mL (Aspergillus niger [16]): 14 mm; zone of inhibition at 100 µg/mL (Staphylococcus aureus [17]): 18 mm; zone of inhibition at 100 µg/mL (Fusarium oxysporum [18]): 10 mm; zone of inhibition at 50 µg/mL (Staphylococcus aureus [19]): 6 mm; zone of inhibition at 50 µg/mL (Klebsiella pneumoniae [20]): 8 mm; MFC (Fusarium oxysporum [21]): 260 µg/mL (≈ 656 µM); MIC (Fusarium oxysporum [21]): 40 µg/mL (≈ 101 µM); MBC (Escherichia coli [22]): 190 µg/mL (≈ 479 µM); MIC (Escherichia coli [22]): 25 µg/mL (≈ 63.1 µM); zone of inhibition at 50 µg/mL (Bacillus cereus [23]): 8 mm; zone of inhibition at 100 µg/mL (Fusarium verticillioides [24]): 9 mm
